Calls of active or inactive are those of the source.
Tests used:
Histone deacetylase 1 = Histone deacetylase 1 (Homo sapiens, UniProt Q13547); experiment: Inhibition of human recombinant HDAC1 using Boc-lys(Ac)-AMC as substrate preincubated for 20 mins with substrate measured after 60 mins by fluorescence analysis
[1] = Growth inhibition of human WI38 cells after 96 hrs by sulphorhodamine B assay; assay type: cell-based; settings: WI-38 cells
Procedure, shortened: (§1)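 SRB growth assay; MCF7 and WI38 seeded 4000 cells/well, A549 2000 cells/well, attached overnight, then exposed to freshly made drug solutions (0.1 to 50 μM) for 96 h. Fixed with cold 10% TCA, stained with 0.4% SRB; absorbance at 540 nm as percent of untreated control, IC50 from mean absorbance.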

[2] = target: T1, Protein deacetylase HDAC6 (Homo sapiens, UniProt Q9UBN7); experiment: Inhibition of human recombinant HDAC6 using Boc-lys(Ac)-AMC as substrate preincubated for 20 mins with substrate measured after 60 mins by fluorescence analysis
T1 sequence (Q9UBN7 whole entry): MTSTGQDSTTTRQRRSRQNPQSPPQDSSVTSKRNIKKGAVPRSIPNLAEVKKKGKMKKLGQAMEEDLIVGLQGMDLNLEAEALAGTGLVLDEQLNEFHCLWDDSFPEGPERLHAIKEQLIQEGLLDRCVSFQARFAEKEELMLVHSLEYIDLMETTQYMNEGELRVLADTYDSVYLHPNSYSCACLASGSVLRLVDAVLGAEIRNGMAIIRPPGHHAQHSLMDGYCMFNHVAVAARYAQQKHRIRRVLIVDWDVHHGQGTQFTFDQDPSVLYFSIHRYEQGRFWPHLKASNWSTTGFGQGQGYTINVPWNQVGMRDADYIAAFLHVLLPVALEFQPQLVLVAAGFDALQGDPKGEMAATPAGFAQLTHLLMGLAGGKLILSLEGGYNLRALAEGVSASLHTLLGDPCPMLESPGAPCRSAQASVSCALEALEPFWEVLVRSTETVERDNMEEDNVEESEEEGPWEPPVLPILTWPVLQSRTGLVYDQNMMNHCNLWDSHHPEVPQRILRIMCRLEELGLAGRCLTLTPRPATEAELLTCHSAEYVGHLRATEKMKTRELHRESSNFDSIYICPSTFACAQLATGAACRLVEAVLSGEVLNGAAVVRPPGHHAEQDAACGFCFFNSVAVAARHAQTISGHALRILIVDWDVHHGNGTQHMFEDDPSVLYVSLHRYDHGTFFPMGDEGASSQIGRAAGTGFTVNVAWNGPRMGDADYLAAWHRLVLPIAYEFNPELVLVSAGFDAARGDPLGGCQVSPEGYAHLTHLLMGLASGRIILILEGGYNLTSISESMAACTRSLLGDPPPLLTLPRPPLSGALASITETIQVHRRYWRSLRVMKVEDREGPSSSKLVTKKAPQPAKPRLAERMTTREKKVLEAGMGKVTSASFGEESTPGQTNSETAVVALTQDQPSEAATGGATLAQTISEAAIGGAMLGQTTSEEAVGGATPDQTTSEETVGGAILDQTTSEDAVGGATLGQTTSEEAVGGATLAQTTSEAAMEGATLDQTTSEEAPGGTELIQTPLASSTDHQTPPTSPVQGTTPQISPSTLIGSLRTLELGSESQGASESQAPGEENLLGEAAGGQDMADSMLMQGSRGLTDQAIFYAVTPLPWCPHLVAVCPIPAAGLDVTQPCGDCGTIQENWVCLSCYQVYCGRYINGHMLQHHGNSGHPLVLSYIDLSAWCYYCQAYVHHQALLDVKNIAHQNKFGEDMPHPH

[3] = target: T2, Histone deacetylase-like amidohydrolase (Alcaligenes sp. (strain DSM 11172) (Bordetella sp. (strain FB188))) (UniProt Q70I53); experiment: Inhibition of Bordetella sp. (strain FB188) N-terminus His-tagged HDAH expressed in Escherichia coli BL21 (DE3) up to 100 uM; settings: Alcaligenaceae bacterium FB188
T2 sequence (whole entry): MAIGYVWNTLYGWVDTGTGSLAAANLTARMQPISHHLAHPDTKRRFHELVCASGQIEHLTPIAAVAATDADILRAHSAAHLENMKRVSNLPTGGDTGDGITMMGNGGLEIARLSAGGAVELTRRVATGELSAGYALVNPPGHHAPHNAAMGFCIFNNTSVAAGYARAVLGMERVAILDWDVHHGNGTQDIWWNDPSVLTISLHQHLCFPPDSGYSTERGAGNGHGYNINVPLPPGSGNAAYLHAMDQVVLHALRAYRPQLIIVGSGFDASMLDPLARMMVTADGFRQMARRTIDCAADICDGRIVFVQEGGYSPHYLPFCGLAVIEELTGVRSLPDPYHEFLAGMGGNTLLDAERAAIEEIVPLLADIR
Procedure, shortened: (§2)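 Recombinant N-terminal His6-tagged HDAH from Bordetella strain FB188, expressed in E. coli BL21, purified on zinc-loaded His-Trap column, eluted with 500 mM imidazole, dialyzed into assay buffer (>98% pure by SDS-PAGE). Tested directly against compounds; thiols generated in situ from disulfides with TCEP.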

A549 = experiment: Growth inhibition of human A549 cells after 96 hrs by sulphorhodamine B assay; assay type: functional; settings: A549, 96 h; procedure, shortened: as §1
MCF7 = experiment: Growth inhibition of human MCF7 cells after 96 hrs by sulphorhodamine B assay; assay type: functional; settings: MCF7, 96 h; procedure, shortened: as §1
[4] = target: T3, Histone deacetylase-like amidohydrolase (Alcaligenes sp. (strain DSM 11172) (Bordetella sp. (strain FB188)), UniProt Q70I53); experiment: Inhibition of Bordetella sp. (strain FB188) N-terminus His-tagged HDAH expressed in Escherichia coli BL21 (DE3); set-up: species or system Alcaligenaceae bacterium FB188; procedure, shortened: as §2
T3 sequence (Q70I53 whole entry): T2 sequence (whole entry)

[5] = target: DNA (cytosine-5)-methyltransferase 1 (Homo sapiens, UniProt P26358); experiment: Inhibition of full length N-terminal His6-tagged human DNMT1 at 120 uM after 1 hr by fluorescence analysis
Chain of DNA (cytosine-5)-methyltransferase 1 (P26358 whole entry): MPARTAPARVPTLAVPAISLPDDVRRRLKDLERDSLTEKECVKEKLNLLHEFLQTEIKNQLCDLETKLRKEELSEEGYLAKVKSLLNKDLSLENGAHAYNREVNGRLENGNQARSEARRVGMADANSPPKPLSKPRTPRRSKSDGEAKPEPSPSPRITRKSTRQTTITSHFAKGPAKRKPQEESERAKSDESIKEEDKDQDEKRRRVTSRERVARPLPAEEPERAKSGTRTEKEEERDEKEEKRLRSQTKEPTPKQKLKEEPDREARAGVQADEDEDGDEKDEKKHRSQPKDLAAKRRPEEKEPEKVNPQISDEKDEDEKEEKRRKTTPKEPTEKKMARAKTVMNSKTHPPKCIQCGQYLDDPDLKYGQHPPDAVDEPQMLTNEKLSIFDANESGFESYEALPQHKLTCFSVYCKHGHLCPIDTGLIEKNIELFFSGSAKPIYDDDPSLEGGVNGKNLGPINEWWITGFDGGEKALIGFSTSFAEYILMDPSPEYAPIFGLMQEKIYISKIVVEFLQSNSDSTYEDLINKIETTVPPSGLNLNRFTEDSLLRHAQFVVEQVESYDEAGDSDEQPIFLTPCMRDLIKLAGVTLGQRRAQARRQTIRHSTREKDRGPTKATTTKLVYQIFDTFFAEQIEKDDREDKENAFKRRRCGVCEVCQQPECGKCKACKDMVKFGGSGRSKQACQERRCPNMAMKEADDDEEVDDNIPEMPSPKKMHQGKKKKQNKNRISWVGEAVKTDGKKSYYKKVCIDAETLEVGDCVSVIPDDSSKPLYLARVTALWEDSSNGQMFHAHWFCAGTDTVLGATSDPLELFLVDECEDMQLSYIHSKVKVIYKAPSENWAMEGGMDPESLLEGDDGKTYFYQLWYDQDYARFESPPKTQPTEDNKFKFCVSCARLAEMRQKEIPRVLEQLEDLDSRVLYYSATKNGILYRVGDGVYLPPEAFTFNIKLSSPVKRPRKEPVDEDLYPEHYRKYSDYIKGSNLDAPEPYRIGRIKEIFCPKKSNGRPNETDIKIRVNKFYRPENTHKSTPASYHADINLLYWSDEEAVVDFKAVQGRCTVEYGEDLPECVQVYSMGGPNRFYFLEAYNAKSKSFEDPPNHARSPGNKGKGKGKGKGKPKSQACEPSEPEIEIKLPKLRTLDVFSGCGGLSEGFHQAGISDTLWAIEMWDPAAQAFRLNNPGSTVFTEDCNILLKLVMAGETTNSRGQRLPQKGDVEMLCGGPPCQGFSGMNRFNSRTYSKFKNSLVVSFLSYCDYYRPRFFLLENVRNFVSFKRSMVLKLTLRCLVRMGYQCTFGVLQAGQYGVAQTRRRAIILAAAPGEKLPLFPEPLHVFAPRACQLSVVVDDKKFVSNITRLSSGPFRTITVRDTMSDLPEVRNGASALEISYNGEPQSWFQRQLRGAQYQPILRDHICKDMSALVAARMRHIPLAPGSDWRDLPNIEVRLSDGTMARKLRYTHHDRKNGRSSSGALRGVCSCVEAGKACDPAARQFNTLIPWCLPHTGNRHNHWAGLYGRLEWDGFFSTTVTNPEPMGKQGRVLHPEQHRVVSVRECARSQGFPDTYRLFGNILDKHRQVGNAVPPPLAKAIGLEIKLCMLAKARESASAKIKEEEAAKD
Procedure, shortened: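 Baculovirus-expressed DNMT1 (80 nM final) with SAM (10 μM final) and hemimethylated hairpin oligo (125 nM final) in MOPS buffer pH 6.5 with 1 mM DTT, 1 h room temperature. Stopped with Gla1 plus 125 μM SAH, developed 7 h; fluorescence Ex 485/Em 520 nm. Thiols made in situ by TCEP reduction; no SAM as full-inhibition control.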

Bacteria [6] = experiment: Inhibition of bacterial DNA cytosine-C5 methyltransferase, M.SssI at 50 uM
Procedure, shortened: (§3)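 One unit M.SssI with 1 μg bacteriophage λ DNA in NEBuffer2 (pH 7.9, 1 mM DTT) plus 160 μM SAM, ±inhibitor, 2 h at 37 °C; heat-inactivated 65 °C 20 min. Methylation read by BstUI digestion (10 units, 1 h 60 °C) and 1.5% agarose gel electrophoresis; run four times with positive and negative controls.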

Histone deacetylase 8 = target: T4, Histone deacetylase 8 (Homo sapiens, UniProt Q9BY41); experiment: Inhibition of human recombinant HDAC8 using Boc-lys(Ac)-AMC as substrate preincubated for 20 mins with substrate measured after 60 mins by fluorescence analysis
T4 sequence (Q9BY41 whole entry): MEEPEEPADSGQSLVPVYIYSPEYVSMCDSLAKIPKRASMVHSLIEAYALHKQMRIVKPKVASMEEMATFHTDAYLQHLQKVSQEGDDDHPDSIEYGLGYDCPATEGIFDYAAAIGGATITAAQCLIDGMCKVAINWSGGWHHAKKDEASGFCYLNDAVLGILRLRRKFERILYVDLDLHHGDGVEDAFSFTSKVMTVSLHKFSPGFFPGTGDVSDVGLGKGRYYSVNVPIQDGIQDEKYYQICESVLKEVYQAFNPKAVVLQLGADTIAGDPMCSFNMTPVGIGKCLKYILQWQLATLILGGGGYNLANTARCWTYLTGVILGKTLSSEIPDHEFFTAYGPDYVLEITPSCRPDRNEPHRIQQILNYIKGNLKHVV

Bacteria [7] = experiment: Inhibition of bacterial DNA cytosine-C5 methyltransferase, M.SssI at 5 uM; procedure, shortened: as §3

Chain of Histone deacetylase 1 (Q13547 whole entry): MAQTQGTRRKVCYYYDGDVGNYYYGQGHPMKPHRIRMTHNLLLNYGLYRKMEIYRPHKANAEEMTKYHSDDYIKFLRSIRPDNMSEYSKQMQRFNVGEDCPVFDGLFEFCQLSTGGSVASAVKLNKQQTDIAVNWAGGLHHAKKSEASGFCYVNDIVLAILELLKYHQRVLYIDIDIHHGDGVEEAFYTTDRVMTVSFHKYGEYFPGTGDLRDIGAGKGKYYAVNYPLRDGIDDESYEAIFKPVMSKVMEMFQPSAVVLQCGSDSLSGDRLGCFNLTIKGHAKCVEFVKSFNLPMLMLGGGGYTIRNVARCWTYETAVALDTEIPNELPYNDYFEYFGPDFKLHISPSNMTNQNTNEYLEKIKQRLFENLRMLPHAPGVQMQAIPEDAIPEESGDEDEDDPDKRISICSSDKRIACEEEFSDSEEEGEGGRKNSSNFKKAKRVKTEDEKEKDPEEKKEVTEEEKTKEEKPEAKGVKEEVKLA

Row | IC50 (Histone deacetylase 1) | IC50 [2] | inhibition [3] | GI50 (A549) | GI50 (MCF7) | IC50 [4] | inhibition [5] | inhibition (Bacteria [6]) | IC50 (Histone deacetylase 8) | inhibition (Bacteria [7]) | Compound | GI50 at 96 h [1]
1 | 7.7 µM | > 50 µM | inactive | > 50 µM | > 50 µM | – | – | – | – | – | CSCCNC(=O)/C(Cc1ccc(O)c(Br)c1)=N/O | > 50 µM
2 | 5 µM | 9 µM | inactive | 15.2 µM | 13.1 µM | – | – | – | – | – | O=C(Cc1ccc(O)c(Br)c1)C(=O)NCCSSCCNC(=O)C(=O)Cc1ccc(O)c(Br)c1 | 33.1 µM
3 | 0.31 µM | 1.7 µM | Active | – | – | 5.25 µM | – | – | – | – | O=C(CCCNC(=O)/C(Cc1ccc(O)c(Br)c1)=N/O)NO | –
4 | – | – | inactive | 16.3 µM | 11.1 µM | – | – | – | – | – | O=C(NCCSSCCNC(=O)/C(Cc1ccccc1)=N/O)/C(Cc1ccccc1)=N/O | > 50 µM
5 | 0.027 µM | 0.22 µM | inactive | 10.6 µM | 19.3 µM | – | inactive | – | – | – | CO/N=C(\Cc1ccc(O)c(Br)c1)C(=O)NCCS | 24.2 µM
6 | 0.4 µM | 1 µM | inactive | 43 µM | 35.4 µM | – | – | – | – | – | O=C(Cc1ccc(O)c(Br)c1)C(=O)NCCS | 42.6 µM
7 | – | – | inactive | 2.51 µM | 0.72 µM | – | – | – | – | – | COc1cc(C/C(=N\O)C(=O)NCCSSCCNC(=O)/C(Cc2cc(Br)c(OC)c(OC)c2)=N/O)cc(Br)c1OC | 2.14 µM
8 | 0.0009 µM | – | inactive | 2.53 µM | 2.35 µM | 30.2 µM | inactive | Active | 1.3 µM | Active | O=C(NCCS)/C(Cc1ccc(O)c(Br)c1)=N/O | 3.4 µM

Row | Compound | IC50 (Histone deacetylase 1) | IC50 [2] | inhibition [3] | GI50 (A549) | GI50 (MCF7) | IC50 [4] | inhibition [5] | inhibition (Bacteria [6]) | IC50 (Histone deacetylase 8) | inhibition (Bacteria [7]) | GI50 at 96 h [1]
9 | O=C(O)CCP(CCC(=O)O)CCC(=O)O | > 25 µM | > 25 µM | – | > 50 µM | > 50 µM | – | – | – | – | – | > 50 µM

From ChEMBL document CHEMBL2046381, “Defining the mechanism of action and enzymatic selectivity of psammaplin A against its epigenetic targets” (J Med Chem, 2012)
